Screening results deposited in PubChem BioAssay by several laboratories.
Shown are actives, neighbours in structure and some others; about 1.3% of the full set was active somewhere.
Rpn11 inh = Rpn11 (PSMD14) deubiquitinase inhibitors, primary screen, biochemical, fluorescence polarization, uHTS; human 26S proteasome, Ub4-pepOG fluorescence polarization; 20S core pre-blocked with epoxomicin; inhibition, % at 20 µM; 0.59% of 360,000 active; AID 588493, 2011;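 active = inhibition at 20 µM, scaled to each plate's controls, above about 33%, limit read from the data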
Target sequence (O00487 whole entry, looked up): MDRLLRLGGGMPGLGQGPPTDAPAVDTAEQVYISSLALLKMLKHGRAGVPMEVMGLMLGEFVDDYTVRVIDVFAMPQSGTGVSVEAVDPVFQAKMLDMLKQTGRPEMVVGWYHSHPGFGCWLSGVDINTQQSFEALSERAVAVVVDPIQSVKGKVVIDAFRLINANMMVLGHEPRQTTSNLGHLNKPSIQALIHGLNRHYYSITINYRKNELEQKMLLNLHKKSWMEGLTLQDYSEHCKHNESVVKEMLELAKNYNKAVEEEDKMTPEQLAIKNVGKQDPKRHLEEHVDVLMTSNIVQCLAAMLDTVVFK
TPT1 inh = Candida albicans TPT1 enzyme inhibitors, primary screen, biochemical, fluorescence polarization | tRNA 2'-phosphotransferase TPT1 (Candida albicans SC5314) | recombinant caTPT1, FP RNA substrate dephosphorylation | inhibition, % at 5 µM | 0.81% of 300,000 active | AID 1962, 2009;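 active = inhibition above the mean of all tested compounds plus 3 SD, set per screening campaign, cut at about 24% in these data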;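 note: plate controls were DMSO alone for no effect and ferristatin control at 100 nM for full effect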
aDG glyco act = activators of alpha-DG glycosylation, primary screen, uHTS, Pro5-aDG cells, AlphaScreen; alpha-DG glycosylation AlphaScreen (IIH6); 0% Pro5, 100% B10-LARGE cell signal; activation, % at 10 µM; 0.22% of 360,000 active; AID 624168, 2012;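 active = activation of at least 8% versus controls, or a plate z-score of at least 8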;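 note: Pro5 are CHO cells carrying HIG-tagged alpha-DG that lacks glycosylation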
HNF4A DNA FP = change in binding of human HNF4A to DNA, primary screen, biochemical, fluorescence polarization, FITC-DNA; Hepatocyte nuclear factor 4-alpha (Homo sapiens), P41235; 1 h; activity change, % at 10 µM; 0.3% of 360,000 active; in the data active = activity change above about 30%, passing the limit was not always enough
XiGFP reactiv = activators of inactive X chromosome reactivation, primary screen, imaging, XiGFP fibroblasts, GFP high-content imaging, set 2; AID 743238, 2013; 0.055% of 360,000 active; activation, % at 7.58 µM; XiGFP mouse fibroblasts, % GFP-positive cells imaging, 3 d; cells co-treated with 5-aza-dC sensitizer; scaled so ellipticine positive control = 100%;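 active = mean normalized replicate activation at least 10% and every replicate at or above 10%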;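 note: 0% = median of on-plate neutral control wells and 100% = ellipticine 6 µM median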
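System: 68-5-11 XiGFP fibroblast line; Timing: 3 days compound exposure; Compound dosing: one concentration, pinned; Benchmarks: positive control ellipticine, 6 µM final; Buffer or medium: DMEM containing 5-aza-dC.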
CSN deneddyl inh = inhibitors of CSN-mediated cullin deneddylation, primary screen, biochemical, fluorescence polarization, uHTS; Purified CSN, SCF-Nedd8-OG deneddylation; AID 651999, 2013; inhibition, % at 12.5 µM; 0.38% of 360,000 active;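 active = pattern-corrected inhibition above about 35%, with an unprinted fluorescence ratio check between 0.5 and 1.5, limit read from the data, passing the limit was not always enough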;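 note: 0% = enzyme with substrate and 100% = substrate without enzyme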
Target sequence (Q92905 whole entry, looked up, one chain of several): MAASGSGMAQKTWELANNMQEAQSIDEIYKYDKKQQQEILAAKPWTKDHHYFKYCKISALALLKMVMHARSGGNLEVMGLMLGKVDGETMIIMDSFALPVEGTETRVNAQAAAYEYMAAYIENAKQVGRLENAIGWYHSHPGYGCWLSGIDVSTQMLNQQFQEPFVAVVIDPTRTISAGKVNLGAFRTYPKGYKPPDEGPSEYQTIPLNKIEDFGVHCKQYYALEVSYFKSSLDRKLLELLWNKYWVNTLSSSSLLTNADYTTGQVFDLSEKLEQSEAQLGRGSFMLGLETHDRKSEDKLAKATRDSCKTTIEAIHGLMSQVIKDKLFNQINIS
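Material: human Csn5 produced in HEK293T cells; Input: enzyme 0.24 nM; Reagent: SCFSkp2-Nedd8OG substrate at 10 nM final; Dosing: 12.5 µM compound; Incubation: 90 min reaction at room temperature; Detection: fluorescence polarization of the substrate; Evaluation: % inhibition of substrate cleavage by Csn5; Control set: substrate-only high control, full reaction low control.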
Rpn11 inh conf = Rpn11 (PSMD14) deubiquitinase inhibitors, confirmation, biochemical, fluorescence polarization, single concentration. shares compounds with Rpn11 inh. purified human 26S proteasome, Ub4-pepOG fluorescence polarization; proteasome pretreated with epoxomicin. inhibition, % at 20 µM. 29% of 1,900 active. AID 602318, 2012
MMP-2 inh = MMP-2 enzyme inhibition, confirmation, counter-screen for RPN11 inhibitor project, biochemical, fluorescence, single concentration | shares compounds with Rpn11 inh | recombinant MMP-2, FRET peptide cleavage fluorescence | inhibition, % at 20 µM | 4% of 1,900 active | AID 602330, 2012;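 note: human MMP-2 activated beforehand with APMA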
Thrombin inh = bovine thrombin protease inhibition, confirmation, counter-screen for Rpn11 inhibitor project, biochemical, fluorescence polarization, single concentration | shares compounds with Rpn11 inh | bovine thrombin cleavage of Ub4-pepOG | inhibition, % at 20 µM | 13% of 1,900 active | AID 602333, 2012;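 active = mean inhibition at least 40% at 20 µM, or signal 3 deviations below plate average, so some actives read negative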;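 note: plate controls were thrombin with DMSO for no effect and buffer wells lacking thrombin for full effect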
Numbers without * were called inactive; i = inactive; . = not tested or not shown; + = active, no number. Cut-off read from the data, not from the text of the source, unless noted: active = inhibition above about 40%; inactive = the rest.

SMILES	Rpn11 inh	TPT1 inh	aDG glyco act	HNF4A DNA FP	XiGFP reactiv	CSN deneddyl inh	Rpn11 inh conf	MMP-2 inh	Thrombin inh
O=C1N(Cc2cccc(Cl)c2)C[C@@H]2C[C@@H](c3cccc4cccnc34)N3CCC[C@@]123	65*	8	0	3	0	16	4	-30	6
CO[C@@H]1CN(C)C(=O)c2cc(NC(=O)C3CCCCC3)ccc2OC[C@@H](C)N(C)C[C@H]1C	.	.	.	.	0	.	.	.	.
COc1cc(S(=O)(=O)N2CCN(Cc3ccc4c(c3)OCO4)CC2)ccc1NC(C)=O	65*	.	0	8	0	10	4	-11	-7
CC1=NCC(C)c2ccccc21 (stereo unspecified)	-2	.	0	6	0	-1	.	.	.
Cc1cccc(-c2ccc([C@H]3[C@H](CO)N4C(=O)CN(C(=O)c5cnccn5)C[C@@H]34)cc2)c1	.	.	.	.	0	.	.	.	.
O=C(NC1CCCC1)[C@@H]1[C@@H](CO)[C@@H]2Cn3c(ccc(-c4ccccc4)c3=O)[C@H]1N2	.	.	.	.	0	.	.	.	.
CCOC(=O)C1=C(C)N=c2s/c(=C\c3ccc(OCC(=O)O)cc3)c(=O)n2C1c1ccccc1 (stereo unspecified)	7	6	0	0	0	-2	.	.	.
Cc1cccn2c(=O)c3cc(C(=O)NCCN4CCOCC4)n(C)c3nc12	-1	-1	0	1	0	5	.	.	.
COc1ccc2cc(C#N)c(SCC(=O)N3CC(=O)Nc4ccccc43)nc2c1	48*	3	0	-1	.	-8	-4	-42	-20
COc1cc(/C=C2/SC(=Nc3ccc(O)cc3)NC2=O)cc(OC)c1O	59*	13	0	5	0	4	1	-24	7
O=[N+]([O-])c1ccc(N=Cc2sc3ccccc3c2O)cc1	62*	51*	0	5	0	33	-5	-63	-9
O=C(CSc1nnc(SCc2ccc(Cl)cc2)s1)N/N=C/c1c[nH]c2ccccc12	125*	-1	0	112*	.	35	68*	20	-3
CCN(CC)S(=O)(=O)c1cc(OC)ccc1N=Nc1ccc(O)c2ncccc12	50*	.	0	4	0	2	48*	43*	0
O=C(C[C@@H]1C[C@H]2c3cc(NC(=O)NC4CCCCC4)ccc3O[C@H]2[C@@H](CO)O1)NC1CCCC1	.	.	.	.	0	.	.	.	.
CCCCNC(=O)c1cc(-c2ccccc2)sc1N	.	.	0	15	0	6	.	.	.
Cc1ccc(C(=O)Nc2ccc(C(=O)N/N=C/c3cccnc3)cc2)cc1	57*	3	0	-4	0	8	49*	i	-36
Cc1cc(C)n2nc(Sc3ncccc3[N+](=O)[O-])nc2n1	43*	-3	0	1	0	-1	-10	-38	-10
COc1ccc2[nH]cc(CCNC(=O)c3ccccc3Cl)c2c1	59*	-39	0	1	0	2	-25	-24	-24
C=CCn1c(SCC(=O)Nc2ccc(-c3nc4ccc(C)cc4s3)cc2)nnc1-c1ccccc1	64*	9	0	2	.	20	81*	-18	-3
Clc1ccc(OCCSCc2nc3ccccc3[nH]2)cc1	44*	16	1	27	.	11	26	-9	15
CC(C)NC(=O)N[C@@H]1CC[C@H](CCNS(=O)(=O)c2ccc(Cl)cc2)O[C@@H]1CO	.	.	.	.	-1	.	.	.	.
NS(=O)(=O)c1ccc(N=Nc2ccc(O)c3ncccc23)cc1	86*	3	0	4	0	5	70*	55*	13
O=C(COc1ccc(/C=N/NC(=O)c2cc3ccccc3o2)cc1Br)Nc1ccccc1	118*	-1	0	23	.	125*	41*	-105	-15
O=c1nc(Nc2ccc(Br)cc2)sc2ccc([N+](=O)[O-])cc12	44*	-1	0	-5	0	46*	-5	-1	-9
CCOC(=O)c1sc(NN=C(C(=O)OC)C(=O)OC)c(C(=O)OCC)c1C	43*	7	0	25	0	-10	11	34	4
SMILES	Rpn11 inh	TPT1 inh	aDG glyco act	HNF4A DNA FP	XiGFP reactiv	CSN deneddyl inh	Rpn11 inh conf	MMP-2 inh	Thrombin inh
O=C(Cn1cc(/C=N/NC(=O)c2ccccc2Br)c2ccccc21)Nc1ccc(F)cc1	6	0	2	0	0	-2	.	.	.
Cc1ccc(OCC(=O)NNC(=O)CSc2ncnc3sc(C)c(C)c23)cc1	116*	-2	0	3	0	38*	57*	68*	-10
O=C(C[C@H]1CC[C@@H](NC(=O)c2cnccn2)[C@@H](CO)O1)NCc1ccccc1F	.	.	.	.	0	.	.	.	.
NC(=O)c1cc2ccccc2o/c1=N/NC(=O)c1cccs1	-2	2	0	-6	0	-4	.	.	.
Cc1ccccc1CN1CCN(CC(=O)NCc2ccc3c(c2)OCO3)C1=O	-4	1	0	5	.	-3	.	.	.
Cc1nc(CCNC(=O)Cc2ccc(F)cc2)cs1	2	-3	0	0	0	-7	.	.	.
O=c1c(Cl)c(Cl)cnn1-c1ccccc1	0	.	0	-1	1	-4	.	.	.
COc1ccc([C@H]2CC=CC[C@H](C)Oc3ccccc3C(=O)N(C)[C@@H](C)C(=O)N2)c(OC)c1 (mixture of isomers)	.	.	.	.	0	.	.	.	.
